Consider 167 variants from the RNAGym collection of RNA variant scans (doi:10.1126/science.aae0568).

First the molecules themselves.
B1: tRNA (parent)
chain: GUUCCGUUGGCGUAAUGGUAACGCGUCUCCCUCCUAAGGAGAAGACUGCGGGUUCGAGUCCCGUACGGAACG

This sample holds only a part of the variants without activity. Where only a bound is given, the exact number is not on record here.

This data set covers variants of B1. The data set is described as follows: yeast fitness relative to wild type (ratio to wild type); higher = fitter; tRNA-Arg(CCU), competitive growth, 37 C, YPD. The essentials: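 A pool of Saccharomyces cerevisiae strains, each with a tRNA-Arg(CCU) gene variant at the native genomic locus, was competed in YPD at 37°C for 24 hours across six parallel replicates. The variants had been chemically synthesised at a 3% per-site mutation rate over 69 sites, and gene amplicons before and after competition were read by 100-nucleotide paired-end sequencing. Darwinian fitness relative to wild type rested on changes in genotype frequencies. Genotypes required ≥ 100 starting reads, and estimates < 0.5 were set to 0.5.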
For the variant C5G A14U G18A A21U A42G G68A, the yeast fitness was determined as 0.522. The figure for C4U A45U C66G is 0.598; for C4A C29G C34G C49U it is 0.557; for G12C G67A it is 0.771. The figure for G9A U16A G25C C46G is 0.588. On to C4U G44A U47C G56A, for which the yeast fitness is ≤ 0.5. For A20C C27U A37C A42G C66U the value was ≤ 0.5. For A15G G18A the value was 0.793; for C33A U54C C55G, ≤ 0.5; for U2C G25A G52A, ≤ 0.5. For C22G U28A A36U, the yeast fitness was 0.631. As for C24U U59A C60G, the yeast fitness was 0.754. Take C24U A36U A43G: the yeast fitness worked out at 0.509. Take C22G C27U C66U: the yeast fitness is 0.701. For C5U U16C G18A C30A G58A G68U the value was ≤ 0.5.

For the variant G9A U35A A37U C46U A65C, the yeast fitness is 0.633. For A20U A43G A70U the value was 0.661; for C33U A36C A43G A57U, ≤ 0.5. With C4U A15C G63A, the yeast fitness was ≤ 0.5.

With A15G C34U A36G, the yeast fitness was determined as 0.563. The figure for C11A A14C C34A A36G is ≤ 0.5. For A20G C46U the value was 0.942.

With G9C C27A C30U C33G, the yeast fitness is ≤ 0.5.

Take C11U U28C G44C U64C: the yeast fitness was ≤ 0.5. The figure for U19A U28A U53G is ≤ 0.5; for U3C U26C C30U A37G C61A it is ≤ 0.5; for C24U C29U A36C A42U C66A it is ≤ 0.5. The figure for C4A G17A is 0.718.

For G17C C22G, the yeast fitness was 0.619. For A45G C46G U54G A70C the value was ≤ 0.5; for U3C, 0.996. Take U13A G23C C27G U53C: the yeast fitness is ≤ 0.5. U2A U8C G23A C29G: the yeast fitness is ≤ 0.5. For U28G G56C the value was 0.655; for U7C C49A G67U, 0.59. The figure for C4A A14G is 0.72; for C46U G50C C55A G63A C66U it is ≤ 0.5; for G18A A69C it is 0.926.

Take A14C A40C U64C: the yeast fitness stood at 0.622. For U3A U19A C33U G52C A65G the value was ≤ 0.5; for U7G G9A C31G C33U A36G, ≤ 0.5. The figure for C5A U13G C24G C31A C62U C66U is ≤ 0.5; for A21G A70C it is 0.993; for U7G A14U U26A C61A it is ≤ 0.5. For C5U A40G C49U C62U A65G the value was ≤ 0.5; for U3C G6C C46A, 0.645; for A20C C24U A42U U59C, 0.619. As to G17C C27U C61A, the yeast fitness amounted to 0.537. For U53C C61A G68A the value was 0.58; for C34A A43C A65C, ≤ 0.5.

As for C49A A57C A65G, the yeast fitness was ≤ 0.5. The figure for C4U U32G A40C is 0.57; for A43G G63A it is 0.745; for C4A U8G G41C A45G it is 0.703. The figure for U2C G12A G18C C33U C55U is ≤ 0.5. The figure for C46U C62U is 1. For G10C C46A C55U, the yeast fitness was determined as 0.603. The figure for U8A G12A is 0.824; for C29U U54A it is 0.627; for G18A G25A C46U U59C G68A it is ≤ 0.5. In the case of A15G A21U A36U C49U G52C C62A G67A, the yeast fitness is ≤ 0.5.

Take U3A C30G C55U A70U: the yeast fitness is ≤ 0.5. For A15G U26C G56A A69U the value was ≤ 0.5; for U7C C30U C66G, ≤ 0.5. On to G48A G63A, for which the yeast fitness was determined as 0.887. For C5U A20C C27U G39A G56A G58C the value was ≤ 0.5. Turning to A21C C29A G41A U54A, the yeast fitness is ≤ 0.5. For the variant G10A G38C G67U, the yeast fitness is ≤ 0.5.

In the case of A65G A70G, the yeast fitness worked out at 0.865. Consider G12A A40C A65C, for which the yeast fitness stood at 0.655. For C4U C11U G25C G41A the value was 0.706; for A21G C27G G63A, ≤ 0.5.

G58A U59A: the yeast fitness was 1.06. For C24G C34G the value was 0.55; for U2C C24U, 0.952. For C11G A36C G38U G56A the value was ≤ 0.5; for G9A A70G, 1.06; for G6A G12C G18C G41A A43G G48A, ≤ 0.5. The figure for C55A C61A is 0.579. Take G6A A15G C46U C66U: the yeast fitness amounted to 0.77. Regarding G10A U26G, the yeast fitness was determined as 0.681.

On to G9C C29U C30A C46G, for which the yeast fitness is ≤ 0.5. For U32C C34U G44C, the yeast fitness is ≤ 0.5.

On to A20G A43C G56A A57U, for which the yeast fitness is ≤ 0.5. For A20U G25A C49G the value was 0.619; for A20G U54G C66G, ≤ 0.5; for C5U C11G C22G C46G, ≤ 0.5. For C27G A40G C62U A65U the value was ≤ 0.5; for U16C C29U G63A, 0.527. For C5G U7C C34A the value was ≤ 0.5; for C24A U47G G58A C62A, ≤ 0.5; for G12A A37U, 0.653.

For the variant A20C C30U G68A, the yeast fitness is ≤ 0.5.

Turning to A20U U26C, the yeast fitness is 0.89. Regarding C5U A14C A45C A65C, the yeast fitness worked out at 0.561.

As to G41C C49A, the yeast fitness was found to be 0.572.

On to C34U A70G, for which the yeast fitness is 0.803.

For U7C A14G C29U C31U C33U C55U, the yeast fitness was ≤ 0.5. For U26A A43C the value was 0.966; for C24A C31U, 0.754.

As for C5G G39A G52A A70G, the yeast fitness was ≤ 0.5.

Consider A15U A20G C27U G48C A70U, for which the yeast fitness is ≤ 0.5. C11U A15C C27G C30U C46A: the yeast fitness was ≤ 0.5. For C4A C31G A40U the value was 0.62; for G10C C33G A43G C46G C62G, 0.562. Consider C49U C61U, for which the yeast fitness turned out to be 0.814.

For the variant U13A G41A G68C, the yeast fitness was 0.504. The figure for A20C C29G G52A is ≤ 0.5. For C22U G25C C31U the value was 0.625. As for U32G C34U A57G, the yeast fitness came to 0.561. For U59A C62G G67A the value was ≤ 0.5; for A43G C55U C61U, 0.543. The figure for U3C U8G U32A C33G is ≤ 0.5; for C46A A57C C60A it is ≤ 0.5; for C11U C46U U59C it is 0.767.

For the variant A21G C30A, the yeast fitness worked out at 1. Consider C4U G17A C22U G68C, for which the yeast fitness is ≤ 0.5. The figure for A36C U59C is 0.562.

Consider U7A C29G C34G A36G U54C A57G, for which the yeast fitness was ≤ 0.5.

In the case of C31G A57U A69G, the yeast fitness was determined as 0.774. For A14G U19G C27G C34A A42U, the yeast fitness was ≤ 0.5. The figure for A21G G39A U54C A70C is ≤ 0.5. The figure for G6C C55U U59G A70U is ≤ 0.5. Regarding C11U A20U G68A A70C, the yeast fitness is 0.515. The figure for C5U U16A G23A G25C is ≤ 0.5. Take C11U C49G: the yeast fitness came to 0.892.

As to U3A G67C, the yeast fitness stood at 0.827. The figure for A20G G38A C46U is 0.883.

As to C49A C61U, the yeast fitness amounted to 0.607. The figure for C5G A20G C55G is 0.538. For U7A G9C C24A A43U G52A C60G A69U A70C the value was ≤ 0.5; for A36U A42U C46U G56C C61G A65U G67A A70G, ≤ 0.5.

In the case of C30A C34U G63C, the yeast fitness stood at 0.698. With U35C A42C G50A, the yeast fitness was ≤ 0.5. With G6A G23A C24G G44A, the yeast fitness is ≤ 0.5. Turning to A21C C34G A36G C46A C66A A70G, the yeast fitness is ≤ 0.5. For G9C C34G G51A A70G the value was ≤ 0.5; for C4A G12C U19C C24G A43U C61U, 0.532. For the variant C30G C34U U47A C49A, the yeast fitness came out at 0.691. For C4G G17A A69C the value was 0.525. For G6C G10A the value was 0.666; for G10A U28A A42U, ≤ 0.5.

Consider G23C C49G G63A, for which the yeast fitness is ≤ 0.5.

As for U28C G52A C61U, the yeast fitness is 0.698. As to C22U C34G G39A C66U, the yeast fitness is ≤ 0.5. The figure for U16A G48C C55G G67C A70U is 0.604; for G6A G52A G68C it is 0.609; for G6C A14C C31G A42U A43G it is ≤ 0.5.

On to U26A C30G A37C A69C, for which the yeast fitness is ≤ 0.5. G23C G44C G68C: the yeast fitness was ≤ 0.5.

C5U U28G A42U: the yeast fitness was ≤ 0.5. The figure for A36C C55U C66A is ≤ 0.5; for C24A U26C U54A C60U A69C it is 0.819. The figure for C29G G68C is 0.595; for U8A C24U A40U A42C A45U C61U it is ≤ 0.5.

For the variant U16A G18C G48C, the yeast fitness was 0.646. For A20C G56A the value was 0.866; for U7C U16C, 0.831; for U26A C31A A42G C55G, ≤ 0.5. Regarding C22A C27A U59C, the yeast fitness came to 0.586. The figure for A15C U28A C34G C55A A57U U59C C60U is ≤ 0.5; for C5G A20U it is 0.621. The figure for G9C C11A A15U C24G C33G G38C A43G C60U G63A is ≤ 0.5. The figure for G9A C46G is 0.993; for C29U C33G it is 0.689; for C5G A20U A37G U64A it is 0.577. Consider C4U A14G C34A, for which the yeast fitness is ≤ 0.5.
